The results in this text go back to ChEMBL document CHEMBL4229344 (Eur J Med Chem, 2018).

Calls of active or inactive are those of the source. The rule behind the calls is not given here.

The target of experiment [1] is G protein-coupled receptor kinase 4 (Homo sapiens) (UniProt P32298). Description: Binding affinity to wild-type human full length GRK4 (M1 to C578 residues) expressed in bacterial expression system assessed as residual binding level at 1 uM by Kinomescan method relative to control. The method in brief: (§1)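 Single-concentration (1 μM) competition-binding screen run by KINOMEscan against a panel of 468 purified kinases and mutants. The read-out is the relative binding activity of the test compound to each kinase.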

Experiment [2] relates to Phosphatidylinositol 4,5-bisphosphate 3-kinase catalytic subunit alpha isoform (Homo sapiens), P42336 [E542K]. Description: Binding affinity to human partial length PIK3CA E542K mutant (R108 to N1068 residues) expressed in mammalian expression system assessed as residual binding level at 1 uM by Kinomescan method relative to control. The method in brief: (§2)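 Kinome-wide single-concentration binding screen (KINOMEscan) at 1 μM against a panel of 468 purified kinases and mutants. Read-out is relative binding of each kinase compared with control. Selectivity across the panel was summarised as an S(10) score.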

The target of experiment [3] is Serine/threonine-protein kinase TAO2 (Homo sapiens) (UniProt Q9UL54). Nature of the experiment: Binding affinity to wild-type human partial length TAOK2 (M1 to A320 residues) expressed in mammalian expression system assessed as residual binding level at 1 uM by Kinomescan method relative to control.
Experiment [4] is filed under the species Homo sapiens. Description: Selectivity index, ratio of IC50 for PDGFRbeta (unknown origin) by ADP-Glo kinase assay to IC50 for PDGFRalpha (unknown origin) by ADP-Glo kinase assay. A general note: ADP-Glo turns the ADP formed in a reaction into a luminescent signal.
For experiment [5], the system named is Fibroblast growth factor receptor 3 (Homo sapiens), P22607 [G697C]. Description: Binding affinity to human partial length FGFR3 G697C mutant (R442 to S771 residues) expressed in bacterial expression system assessed as residual binding level at 1 uM by Kinomescan method relative to control. The method in brief: as §2
In experiment [6] the target is 5'-AMP-activated protein kinase catalytic subunit alpha-1 (Homo sapiens) (UniProt Q13131). Description: Binding affinity to wild-type human partial length AMPK alpha1 (M1 to E306 residues) expressed in bacterial expression system assessed as residual binding level at 1 uM by Kinomescan method relative to control. The method, boiled down:
(§3)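 Kinome-wide competition binding screen against a panel of 468 purified kinases/mutants, with the test compound at a single concentration of 1 μM. Read-out is the relative binding activity of each kinase in the presence of compound.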

The target in experiment [7] is Serine/threonine-protein kinase PknB (Mycobacterium tuberculosis) (UniProt P9WI81). Nature of the experiment: Binding affinity to wild-type Mycobacterium tuberculosis H37Rv ATCC 25618 partial length PKNB (M1 to G279 residues) expressed in mammalian expression system assessed as residual binding level at 1 uM by Kinomescan method relative to control. The method, boiled down: as §1

Experiment [8] relates to Receptor-type tyrosine-protein kinase FLT3 (Homo sapiens), P36888 [D835V]. Description: Binding affinity to human partial length FLT3 D835V mutant (V592 to Y969 residues) expressed in bacterial expression system assessed as residual binding level at 1 uM by Kinomescan method relative to control. The method in brief:
as §2

Experiment [9] concerns the target Cyclin-dependent kinase 2 homolog (Plasmodium falciparum (isolate 3D7)) (UniProt P61075). Nature of the experiment: Binding affinity to wild-type Plasmodium falciparum 3D7 full length PK5 (M1 to N288 residues) expressed in mammalian expression system assessed as residual binding level at 1 uM by Kinomescan method relative to control. The method in brief:
as §1

Experiment [10] addresses Ribosomal protein S6 kinase alpha-3 (Homo sapiens) (UniProt P51812). Nature of the experiment: Binding affinity to wild-type human partial length N-terminal RSK2 kinase domain 1 (M1 to D394 residues) expressed in mammalian expression system assessed as residual binding level at 1 uM by Kinomescan method relative to control.
In experiment [11] the target is Serine/threonine-protein kinase Chk2 (Homo sapiens) (UniProt O96017). Nature of the experiment: Binding affinity to wild-type human partial length CHEK2 (S253 to E574 residues) expressed in bacterial expression system assessed as residual binding level at 1 uM by Kinomescan method relative to control.
Experiment [12] concerns the target Platelet-derived growth factor receptor alpha (Homo sapiens, UniProt P16234). Nature of the experiment: Inhibition of PDGFRalpha in human EOL-1 cells assessed as decrease in STAT5 phosphorylation at Y694 residue up to 300 nM after 2 hrs by Western blot analysis. It is filed as cell-based. For orientation: Immunoblotting shows a protein as a band on a membrane.

Experiment [13] deals with Ephrin type-B receptor 1 (Homo sapiens) (UniProt P54762). Nature of the experiment: Binding affinity to wild-type human partial length EPHB1 (P589 to T911 residues) expressed in bacterial expression system assessed as residual binding level at 1 uM by Kinomescan method relative to control.
Experiment [14] concerns the target Serine/threonine-protein kinase 38-like (Homo sapiens) (UniProt Q9Y2H1). Description: Binding affinity to wild-type human partial length NDR2 (N34 to E447 residues) expressed in bacterial expression system assessed as residual binding level at 1 uM by Kinomescan method relative to control. The method, boiled down:
as §3

The target in experiment [15] is Bone morphogenetic protein receptor type-1A (Homo sapiens) (UniProt P36894). Nature of the experiment: Binding affinity to wild-type human partial length BMPR1A (Q214 to I532 residues) expressed in bacterial expression system assessed as residual binding level at 1 uM by Kinomescan method relative to control. The method in brief: (§4)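 Single-concentration KINOMEscan (DiscoverX) binding screen at 1 μM against a panel of 468 purified kinases and mutants. The read-out is binding relative to control.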

The subject of experiment [16] is Receptor-type tyrosine-protein kinase FLT3 (Homo sapiens), P36888 [K663Q]. Description: Binding affinity to human partial length FLT3 K663Q mutant (V592 to Y969 residues) expressed in bacterial expression system assessed as residual binding level at 1 uM by Kinomescan method relative to control. The method, boiled down:
as §2

The target in experiment [17] is Serine/threonine-protein kinase 4 (Homo sapiens) (UniProt Q13043). Nature of the experiment: Binding affinity to wild-type human full length MST1 (M1 to F487 residues) expressed in bacterial expression system assessed as residual binding level at 1 uM by Kinomescan method relative to control. The method in brief: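 KINOMEscan competition binding against 468 purified kinases/mutants, test compound at 1 µM; residual binding relative to control.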

Experiment [18] addresses Mitogen-activated protein kinase kinase kinase 5 (Homo sapiens) (UniProt Q99683). Nature of the experiment: Binding affinity to wild-type human partial length ASK1 (E648 to S964 residues) expressed in bacterial expression system assessed as residual binding level at 1 uM by Kinomescan method relative to control. The method, boiled down: as §4
Experiment [19] has as its target Serine/threonine-protein kinase LATS1 (Homo sapiens) (UniProt O95835). Nature of the experiment: Binding affinity to wild-type human partial length LATS1 (Q678 to V1130 residues) expressed in bacterial expression system assessed as residual binding level at 1 uM by Kinomescan method relative to control.
For experiment [20], the system named is EOL1. Nature of the experiment: Antitumor activity against human EOL-1 cells xenografted in nu/nu mouse assessed as tumor growth inhibition at 25 to 100 mg/kg/day, ip. It is filed as functional, organism-based. The method in brief: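 Female nu/nu mice, six weeks old; 5 million EOL-1 cells in PBS mixed 1:1 with Matrigel, injected subcutaneously in the right flank. Dosing began once tumors reached 200–400 mm3, with randomization into groups of 6. Daily IP dosing at 25.0, 50.0 or 100 mg/kg/d in 0.5% methocellulose/0.4% Tween80 in water, or vehicle alone, for 14 days. Tumor volume = (W2×L)/2, measured daily. Final tumor weights were also recorded.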
A general note: In xenograft studies the graft and the host belong to different species.

Chain of Bone morphogenetic protein receptor type-1A (Homo sapiens) (P36894 whole entry, the tested form may be a part): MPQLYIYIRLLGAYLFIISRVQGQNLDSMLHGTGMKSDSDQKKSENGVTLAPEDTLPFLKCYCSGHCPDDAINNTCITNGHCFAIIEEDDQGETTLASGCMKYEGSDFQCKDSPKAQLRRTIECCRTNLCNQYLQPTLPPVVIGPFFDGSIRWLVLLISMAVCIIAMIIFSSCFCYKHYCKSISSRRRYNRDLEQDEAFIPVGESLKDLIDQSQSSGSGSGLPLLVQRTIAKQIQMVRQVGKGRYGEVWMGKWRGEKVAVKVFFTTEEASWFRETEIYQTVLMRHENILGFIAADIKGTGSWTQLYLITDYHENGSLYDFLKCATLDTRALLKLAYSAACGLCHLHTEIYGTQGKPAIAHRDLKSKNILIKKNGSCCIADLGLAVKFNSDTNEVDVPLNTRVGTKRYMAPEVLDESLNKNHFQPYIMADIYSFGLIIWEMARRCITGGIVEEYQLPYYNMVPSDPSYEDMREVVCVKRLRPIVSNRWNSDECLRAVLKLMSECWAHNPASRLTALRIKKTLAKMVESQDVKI
Chain of Mitogen-activated protein kinase kinase kinase 5 (Homo sapiens) (Q99683 whole entry, the tested form may be a part): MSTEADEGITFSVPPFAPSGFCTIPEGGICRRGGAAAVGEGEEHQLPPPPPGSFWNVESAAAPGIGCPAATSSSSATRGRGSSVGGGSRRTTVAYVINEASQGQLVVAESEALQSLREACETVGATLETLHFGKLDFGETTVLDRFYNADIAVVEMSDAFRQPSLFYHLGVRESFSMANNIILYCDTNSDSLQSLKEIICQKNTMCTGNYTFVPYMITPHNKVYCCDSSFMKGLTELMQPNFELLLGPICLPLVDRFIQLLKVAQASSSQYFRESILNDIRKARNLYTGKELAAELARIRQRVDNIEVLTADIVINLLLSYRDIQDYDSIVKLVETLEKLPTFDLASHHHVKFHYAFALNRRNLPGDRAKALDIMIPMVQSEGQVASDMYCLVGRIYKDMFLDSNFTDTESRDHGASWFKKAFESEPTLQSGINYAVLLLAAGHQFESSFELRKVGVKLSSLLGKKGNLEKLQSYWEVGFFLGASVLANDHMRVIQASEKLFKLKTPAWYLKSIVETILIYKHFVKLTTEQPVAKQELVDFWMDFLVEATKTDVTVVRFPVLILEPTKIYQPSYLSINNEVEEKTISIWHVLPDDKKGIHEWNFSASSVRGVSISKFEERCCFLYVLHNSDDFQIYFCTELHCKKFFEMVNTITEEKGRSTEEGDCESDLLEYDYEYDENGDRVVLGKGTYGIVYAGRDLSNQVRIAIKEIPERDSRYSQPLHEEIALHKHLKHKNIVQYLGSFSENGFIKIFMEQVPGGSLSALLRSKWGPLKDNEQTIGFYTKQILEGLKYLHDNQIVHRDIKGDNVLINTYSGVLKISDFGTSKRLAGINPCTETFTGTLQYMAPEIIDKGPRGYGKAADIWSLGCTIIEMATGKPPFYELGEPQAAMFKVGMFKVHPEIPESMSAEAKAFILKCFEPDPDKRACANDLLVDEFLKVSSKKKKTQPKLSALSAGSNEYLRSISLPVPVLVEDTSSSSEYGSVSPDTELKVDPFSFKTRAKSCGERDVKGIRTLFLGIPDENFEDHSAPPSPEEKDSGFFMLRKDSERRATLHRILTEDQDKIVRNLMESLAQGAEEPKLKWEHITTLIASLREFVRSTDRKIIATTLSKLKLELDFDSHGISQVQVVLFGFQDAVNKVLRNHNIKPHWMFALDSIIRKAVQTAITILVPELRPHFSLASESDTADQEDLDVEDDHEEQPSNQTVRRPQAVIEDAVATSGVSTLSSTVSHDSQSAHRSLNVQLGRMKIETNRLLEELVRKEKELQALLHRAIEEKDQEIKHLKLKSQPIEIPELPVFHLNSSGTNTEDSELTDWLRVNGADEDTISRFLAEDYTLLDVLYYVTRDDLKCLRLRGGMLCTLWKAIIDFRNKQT
Chain of 5'-AMP-activated protein kinase catalytic subunit alpha-1 (Homo sapiens) (Q13131 whole entry, looked up, the tested form may be a part): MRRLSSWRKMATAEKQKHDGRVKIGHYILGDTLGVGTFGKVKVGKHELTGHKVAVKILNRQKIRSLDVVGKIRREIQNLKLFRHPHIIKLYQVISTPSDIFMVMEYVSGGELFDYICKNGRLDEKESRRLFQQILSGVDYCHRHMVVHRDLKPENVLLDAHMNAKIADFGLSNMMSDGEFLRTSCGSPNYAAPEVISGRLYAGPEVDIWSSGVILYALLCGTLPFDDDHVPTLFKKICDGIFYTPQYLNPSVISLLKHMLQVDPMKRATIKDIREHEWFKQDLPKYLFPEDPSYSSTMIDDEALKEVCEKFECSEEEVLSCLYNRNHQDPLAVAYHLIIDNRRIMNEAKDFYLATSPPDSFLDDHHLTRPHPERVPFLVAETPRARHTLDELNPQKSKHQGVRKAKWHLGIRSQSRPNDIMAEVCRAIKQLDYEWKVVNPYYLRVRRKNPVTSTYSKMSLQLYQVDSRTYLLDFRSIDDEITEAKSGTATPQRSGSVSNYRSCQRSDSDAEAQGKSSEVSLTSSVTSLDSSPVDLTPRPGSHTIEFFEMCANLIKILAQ
Chain of Fibroblast growth factor receptor 3 (Homo sapiens), P22607 [G697C] (P22607 whole entry G697C, the tested form may be a part): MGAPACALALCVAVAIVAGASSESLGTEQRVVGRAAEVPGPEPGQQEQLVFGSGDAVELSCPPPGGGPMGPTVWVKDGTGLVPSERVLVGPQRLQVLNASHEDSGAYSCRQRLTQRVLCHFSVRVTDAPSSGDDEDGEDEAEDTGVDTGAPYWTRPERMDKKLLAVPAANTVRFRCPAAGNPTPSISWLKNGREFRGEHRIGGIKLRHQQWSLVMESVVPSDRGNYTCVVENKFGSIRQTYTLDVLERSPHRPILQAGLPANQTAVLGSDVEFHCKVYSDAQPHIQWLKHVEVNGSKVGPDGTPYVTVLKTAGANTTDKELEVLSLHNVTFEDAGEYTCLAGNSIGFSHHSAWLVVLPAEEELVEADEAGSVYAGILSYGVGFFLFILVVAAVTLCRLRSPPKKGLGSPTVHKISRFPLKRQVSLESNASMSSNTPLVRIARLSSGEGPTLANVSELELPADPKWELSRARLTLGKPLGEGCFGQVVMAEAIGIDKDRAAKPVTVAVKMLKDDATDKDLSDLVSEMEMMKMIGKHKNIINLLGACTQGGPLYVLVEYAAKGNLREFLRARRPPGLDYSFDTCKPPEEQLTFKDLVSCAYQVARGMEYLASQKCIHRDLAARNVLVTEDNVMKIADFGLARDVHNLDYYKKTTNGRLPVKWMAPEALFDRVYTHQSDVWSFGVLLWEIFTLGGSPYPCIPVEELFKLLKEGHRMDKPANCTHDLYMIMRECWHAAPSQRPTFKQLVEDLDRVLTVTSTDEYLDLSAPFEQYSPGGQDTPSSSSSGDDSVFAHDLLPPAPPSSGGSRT
Chain of Cyclin-dependent kinase 2 homolog (Plasmodium falciparum (isolate 3D7)) (P61075 whole entry, the tested form may be a part): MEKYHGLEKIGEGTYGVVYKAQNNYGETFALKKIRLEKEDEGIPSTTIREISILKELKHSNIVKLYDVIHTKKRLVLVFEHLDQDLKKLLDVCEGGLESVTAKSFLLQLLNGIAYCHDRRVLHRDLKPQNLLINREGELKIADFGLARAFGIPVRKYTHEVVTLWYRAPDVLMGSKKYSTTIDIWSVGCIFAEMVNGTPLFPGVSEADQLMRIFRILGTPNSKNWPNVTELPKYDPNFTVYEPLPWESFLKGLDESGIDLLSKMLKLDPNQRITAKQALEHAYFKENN
Chain of Serine/threonine-protein kinase LATS1 (Homo sapiens) (O95835 whole entry, the tested form may be a part): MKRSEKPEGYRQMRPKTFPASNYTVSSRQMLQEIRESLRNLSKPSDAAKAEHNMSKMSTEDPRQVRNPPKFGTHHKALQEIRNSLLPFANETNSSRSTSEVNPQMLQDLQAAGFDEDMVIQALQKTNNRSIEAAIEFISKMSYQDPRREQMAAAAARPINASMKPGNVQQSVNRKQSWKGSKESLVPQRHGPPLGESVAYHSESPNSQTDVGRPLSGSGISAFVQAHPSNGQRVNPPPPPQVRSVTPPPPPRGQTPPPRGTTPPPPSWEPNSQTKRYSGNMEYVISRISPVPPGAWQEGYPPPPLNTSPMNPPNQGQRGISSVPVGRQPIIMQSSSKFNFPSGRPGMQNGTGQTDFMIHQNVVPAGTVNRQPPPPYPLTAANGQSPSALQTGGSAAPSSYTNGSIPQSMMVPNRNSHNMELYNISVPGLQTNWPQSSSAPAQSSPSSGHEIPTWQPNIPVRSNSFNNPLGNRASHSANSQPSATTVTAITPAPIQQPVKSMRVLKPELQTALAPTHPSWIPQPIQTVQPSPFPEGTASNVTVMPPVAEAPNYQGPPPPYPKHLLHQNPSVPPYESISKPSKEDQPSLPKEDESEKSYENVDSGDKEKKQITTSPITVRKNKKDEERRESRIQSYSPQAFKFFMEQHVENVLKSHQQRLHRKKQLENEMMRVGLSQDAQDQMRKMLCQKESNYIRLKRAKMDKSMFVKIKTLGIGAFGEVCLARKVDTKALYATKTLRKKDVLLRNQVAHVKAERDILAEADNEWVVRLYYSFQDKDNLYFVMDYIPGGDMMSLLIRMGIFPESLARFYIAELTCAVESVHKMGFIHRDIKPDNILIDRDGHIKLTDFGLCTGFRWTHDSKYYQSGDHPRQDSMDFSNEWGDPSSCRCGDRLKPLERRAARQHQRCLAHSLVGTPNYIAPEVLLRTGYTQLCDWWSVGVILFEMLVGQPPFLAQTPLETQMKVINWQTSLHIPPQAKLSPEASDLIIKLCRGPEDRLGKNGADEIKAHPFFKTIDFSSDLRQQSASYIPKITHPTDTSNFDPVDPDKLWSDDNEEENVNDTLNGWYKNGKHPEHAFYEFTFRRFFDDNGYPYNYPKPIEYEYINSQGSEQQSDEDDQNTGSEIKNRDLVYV

Consider `Cc1ccc(NC(=O)c2ccc(CN(CCN(C)C)C(=O)c3cccnc3)cc2)cc1Nc1nccc(-c2cccnc2)n1`, for which the Activity in experiment [1] came out at 88%; in experiment [2] it was 83%; in [3], 77%; in experiment [5] it was 100%; in experiment [6], 92%; in [7] it was 99%. For the same compound, the Activity worked out at 100% in experiment [8]; 100% in [9]; 100% in experiment [10]; 95% in experiment [11]; 100% in [13]; 82% in experiment [14]. Further, the Activity in experiment [15] came to 100%; in [16], 93%; in experiment [17], 79%; in experiment [18] it was 100%; in experiment [19], 98%. In [4], the Ratio IC50 is 46. Further, the inhibition entry in experiment [12] is “Active”. Moreover, the TGI result in experiment [20] is “Dose-dependent effect”.
